# Screening results as filed in PubChem BioAssay.
# The list is not random: actives were taken first. Their share in the collection is about 4.2%.
# OX1R antag-1: antagonists of human orexin 1 receptor (OX1R). 330,000 compounds, 1.8% hits. inhibition, % at 6.6 µM. Orexin/Hypocretin receptor type 1 (Homo sapiens), O43613. OX1R-expressing cells, FRET antagonist read-out; in the data active = inhibition mostly above about 38%, no sharp cut-off; inactive = mostly below about 40%;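 note: 0% = agonist challenge alone and 100% = reference antagonist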
# Target sequence (O43613 whole entry, looked up): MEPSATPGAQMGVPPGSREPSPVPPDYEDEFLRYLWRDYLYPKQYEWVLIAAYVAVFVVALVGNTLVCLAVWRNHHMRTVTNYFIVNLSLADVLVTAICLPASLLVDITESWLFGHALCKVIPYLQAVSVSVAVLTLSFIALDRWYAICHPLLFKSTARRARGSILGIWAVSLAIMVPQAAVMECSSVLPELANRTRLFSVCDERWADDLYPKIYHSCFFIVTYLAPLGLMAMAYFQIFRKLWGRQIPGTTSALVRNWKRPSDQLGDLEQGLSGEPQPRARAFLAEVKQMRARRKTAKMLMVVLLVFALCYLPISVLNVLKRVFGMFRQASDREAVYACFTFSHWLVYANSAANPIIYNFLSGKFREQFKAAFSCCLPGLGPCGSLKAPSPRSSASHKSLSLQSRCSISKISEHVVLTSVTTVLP
# TAAR1 antagonist: human TAAR1 antagonists, primary screen, Fluo-8 calcium fluorescence, CHO RD-HGA16 cells | 360,000 compounds, 1.5% hits | inhibition, % at 3 µM | AID 624466, 2012 | Trace amine-associated receptor 1 (Homo sapiens), Q96RJ0 | antagonist;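 active = inhibition above a per-plate cutoff, the mean inhibition of test compounds on that plate plus 3 SD, cut at about 49% in these data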;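 note: 0% = DMSO plus EC80 beta-PEA response and 100% = DMSO alone without agonist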
#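 Assay system: RD-HGA16 CHO cells with stable hTAAR1 and Gα16 / Reagent: EC80 β-phenethylamine stimulus / Doses: 3 µM, single point / Timing: dye loading 75 min at 37 °C, then 30 min room temperature / Measured by: Fluo-8 intracellular calcium dye fluorescence, real-time kinetic reads / Controls: vehicle wells and EC80 agonist wells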
# CHO parental Ca: ATP-evoked calcium signal inhibitors, parental CHO, primary screen, counter-screen for OX1R antagonist project, cell-based, fluorescence, Fluo-8 calcium dye; parental CHO-K1, ATP-induced calcium, Fluo-8 fluorescence; inhibition, % at 5.6 µM; 330,000 compounds, 0.63% hits; AID 463079, 2010;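 active = inhibition above that plate's mean sample inhibition plus 3 SD, cut at about 26% in these data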;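 note: 0% = ATP-challenged DMSO wells and 100% = DMSO wells without ATP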
#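 Test system: untransfected parental CHO cell line. Compound: one dose, 5.6 µM nominal. Detection: intracellular calcium via Fluo-8 no-wash fluorescent dye. Measure: % inhibition. Benchmarks: ATP-challenged DMSO wells low, unchallenged DMSO wells high.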
# OX1R antag-2: OX1R (HCRTR1) antagonists, primary screen, fluorescence, CHO/OX1R cells, Fluo-8 calcium, orexin A | Orexin/Hypocretin receptor type 1 (Homo sapiens), O43613 | Fluo-8 calcium fluorescence | 330,000 compounds, 0.43% hits | inhibition, % at 5 µM;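 active = inhibition above its plate's threshold, mean inhibition of all tested compounds on the plate plus 3 SD, cut at about 37% in these data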;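 note: 0% = orexin A challenge wells and 100% = SB-334867-A antagonist wells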
# GalR3 antagonist: GalR3 antagonists in HEK293 cells, primary screen, cell-based, fluorescence readout; inhibition, % at 3 µM; 360,000 compounds, 0.44% hits; HEK293 GalR3-CNG cAMP membrane potential fluorescence; galR3 body fused to GalR1 C-terminus; Galanin receptor type 3 (Homo sapiens), O60755;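 active = inhibition above the screen-wide average plus 3 SD, cut at about 13% in these data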;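 note: forskolin and galanin both at EC90 stimulate the cells; cAMP rise reported by CNG channel membrane potential dye signal; 0% = forskolin plus galanin with DMSO and 100% = forskolin alone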
# TAAR1 agonist: human TAAR1 agonists, primary screen, Fluo-8 calcium fluorescence, CHO RD-HGA16 cells. vehicle wells 0%, saturating PEA agonist 100%. activation, % at 3 µM. 360,000 compounds, 0.99% hits. AID 624467, 2012;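 active = activation above the mean activation of all test compounds in the run plus 3 SD, cut at about 38% in these data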
#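 System: CHO-derived RD-HGA16 cells with stable Gα16 and human TAAR1 / Times: 17-24 h plating, Fluo-8 75 min 37 °C, 30 min RT / Technique: calcium-sensitive Fluo-8 signal, excitation 470-495, emission 515-575 nm / Measure: % activation relative to PEA EC100 response / Benchmarks: DMSO and PEA EC100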
# * marks the source's active call; other numbers are inactive results; / = no result given.
SMILES,OX1R antag-1,TAAR1 antagonist,CHO parental Ca,OX1R antag-2,GalR3 antagonist,TAAR1 agonist
O=C(CSc1nc2ccccc2s1)CSc1nc2ccccc2s1,45*,15,-11,-23,7,0
CN(C)c1ccc(-c2nn3c(-c4cccnc4)nnc3s2)cc1,20,/,-15,4,/,/
COCCCNC(=O)C1CCC(CNS(=O)(=O)c2ccc(Cl)cc2)CC1 (stereo unspecified),6,-20,-8,-6,-2,9
CCc1c(-c2ccc(Br)cc2)ncn1CCc1ccccc1OC,/,12,/,/,-9,24
O=C(Nc1ccccc1)Nc1ccc(S(=O)(=O)N2CCCCC2)cc1,43,19,38*,34,-4,50*
C=CCOc1ccc(/C=N/NC(=O)C(C)Sc2ccccn2)cc1OC (stereo unspecified),18,-1,-14,-22,-1,3
O=[N+]([O-])c1cc(S(=O)(=O)N2CCCC2)ccc1NCCCN1CCOCC1,51*,-33,-10,-18,-2,6
COc1ccc(-n2nc(C(=O)NCC(=O)NCc3cccc(F)c3)c3ccccc3c2=O)cc1Cl,10,50*,-4,-22,-7,15
COCCCNc1ccn2nc(-c3ccc(OCc4ccccc4)cc3)cc2n1,/,56*,/,/,-5,11
COc1ccc(C)cc1NC(=O)c1nn(C)c(C(=O)Nc2cc(C)ccc2OC)c1[N+](=O)[O-],34*,-30,-17,-5,0,4
C=CCNC(=S)NNC(=O)c1ccc([N+](=O)[O-])cc1,62,-3,3,-6,-1,8
C=CCOc1ccc(C=CC(=O)c2c(O)c(OC)c(OC)c(OC)c2OC)cc1,/,69*,/,/,-5,2
CCN(CC)C(=O)c1ccc2nc3ccccc3nc2c1,65*,-4,-6,-15,-3,5
CCCC[n+]1c2ccccc2cc2ccccc21,48*,0,-15,-12,-8,-2
COc1ccc2c3c(cccc13)N(C)N=C2C,66*,-1,-16,-22,-1,12
CC(C)CN(C(=O)COC(=O)c1ccccc1NCc1ccco1)c1c(N)n(Cc2ccccc2)c(=O)[nH]c1=O,75*,-1,-19,13,-6,1
COCCNC(=O)C(c1ccc(F)cc1)N(Cc1ccccc1)C(=O)CCC(=O)Nc1ccccn1 (stereo unspecified),70*,3,-25,10,-1,0
CC(C)Oc1ccc(F)cc1-c1cc(C(=O)Nc2ccccc2)[nH]n1,/,50*,/,/,-3,4
O=[N+]([O-])c1ccc(C2=NN(c3ccccc3)C(c3ccco3)C2)cc1 (stereo unspecified),/,61*,/,/,1,89*
Cc1nc2scc(-c3ccc(C(C)(C)C)cc3)c2c(=O)n1N,19,51*,0,-1,-2,10
CC(=O)NC(c1cccc(F)c1)c1nc(-c2cc3ccccc3o2)cs1 (stereo unspecified),/,-33,/,/,-2,3
C=CCOc1ccc(/C=N/NC(=O)c2cc3c(OC)cc(OC)cc3[nH]2)cc1,48*,35,-20,14,-8,7
CN(C)c1ccc(NC(=O)CSc2nnc(-c3cccs3)n2Cc2ccco2)cc1,47*,7,-18,35,-5,2
Cc1c(C(=O)NCc2ccco2)oc2ccc(S(=O)(=O)N3CCC4(CC3)OCCO4)cc12,25,3,-22,-27,6,11
O=C(CSc1nnc(-c2ccccc2F)o1)NC1CCCCC1,12,-8,-1,-15,-10,6
SMILES,OX1R antag-1,TAAR1 antagonist,CHO parental Ca,OX1R antag-2,GalR3 antagonist,TAAR1 agonist
CCCNC(=O)c1ccc(N2CCC3(CC2)CC(c2cccc(Br)c2)=NO3)c([N+](=O)[O-])c1,40,51*,16,7,-10,5
O=C(Nc1ccccc1C(=O)O)c1cc(S(=O)(=O)Nc2ccccc2)ccc1Cl,0,-36,10,-17,-14,-2
COC(=O)c1sccc1-c1ccc(C(=O)Nc2ccccc2)o1,59*,10,-10,-2,-5,11
Cc1cc(Br)ccc1NC(=O)c1sc2ncnc(N3CCN(c4ccccn4)CC3)c2c1C,-2,-3,-16,-11,2,0
COc1ccc(CCn2c(-c3ccco3)nc3ccccc3c2=O)cc1OC,29,35,-31,-17,3,11
Cc1ccc(C2(C)NC(=O)N(CC(=O)c3ccc4c(c3)OCCO4)C2=O)cc1 (stereo unspecified),7,4,-11,-14,-8,20
CCN(CC)S(=O)(=O)c1ccc(Oc2ccccc2)c(N)c1,18,-1,-3,-5,-8,4
CC(C)COC(=O)NCCOC(=O)Nc1cccc(Cl)c1,37,23,57*,1,-4,6
CCc1cccc(C)c1NC(=O)CCOc1ccccc1,17,4,-13,-13,-6,1
Cc1ccc(Nc2nc3nonc3nc2N(C)C)cc1,35,6,3,-25,-5,2
O=C1c2ccc([N+](=O)[O-])cc2C(=O)N1Cc1cccnc1,77*,-20,-2,-18,-3,6
O=S(=O)(Nc1cccc2ncccc12)c1cccs1,32,/,40*,27,/,/
CCN(CC)S(=O)(=O)c1cccc(NC(=O)c2ccc(SC)cc2OC)c1,33,52*,-7,1,-3,5
Cc1ccc(Cn2cccc(NC(=O)NC3CCCCC3)c2=O)cc1,20,-14,-32,-45,-8,35
c1csc(CCNc2ncnc3sc4c(c23)CCC4)c1,59*,18,58*,-26,1,-3
O=C(NCc1ccccn1)c1cc(-c2ccc(-c3ccccc3)cc2)nc2ccccc12,13,51*,-18,-30,-4,7
CC[C@]12C(=O)N(C)C[C@H]([C@@H]3C(=O)N(C)C(=O)[C@@H]31)N2C(=O)c1ccc(C(F)(F)F)cc1,2,-5,4,-6,-2,16
Cc1c(NC(=O)C(C)C)cccc1-c1nc2ncccc2o1,-3,3,0,-18,-11,0
CCOC(=O)C(C)Sc1ncc(OC)c(Sc2ccc(Cl)cc2)n1 (stereo unspecified),14,26,-15,-45,-6,21
O=C(COC(=O)/C=C/c1cccc(Cl)c1)NCCC1=CCCCC1,12,32,0,-31,0,39*
